What is called IC50 is the midpoint of a concentration-inhibition curve.

In ChEMBL document CHEMBL1138066, “Semisynthetic maytansine analogues for the targeted treatment of cancer” (J Med Chem, 2006) one finds IC50 data, which are given here for 25 molecules.

The test system of one experiment is SK-BR-3. Description: Cytotoxicity against human SK-Br-3 cell line by clonogenic plating efficiency assay after 72 hrs. In kind it is functional, cell-based. To be noted: SK-BR-3, 72 h. In a few lines: (§1)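 Clonogenic assay: 1000 cells per well in 6-well dishes, exposed to free maytansinoids (0 to 3 nM) for 72 h, then medium replaced with fresh medium. Colonies grown 7-10 days after plating, fixed and stained with 0.2% crystal violet in 10% formalin/PBS, counted. Surviving fraction = colonies in drug-treated wells / colonies in control wells; IC50 in nM.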

The test system of a further experiment is KB. Description: Cytotoxicity against human KB cell line by clonogenic plating efficiency assay after 72 hrs. In kind it is functional, cell-based. In a few lines:
as §1

For a further experiment, the system named is OVCAR-3. Description: Cytotoxicity against human Ovcar3 cell line by clonogenic plating efficiency assay after 24 hrs. To be noted: OVCAR-3, 24 h.
Another experiment deals with A-431. The experiment is described as follows: Cytotoxicity against human A431 cell line by clonogenic plating efficiency assay after 72 hrs. In kind it is functional, cell-based. The following applies: A-431, 72 h.
For a further experiment, the system named is MCF7. The experiment is described as follows: Cytotoxicity against human MCF7 cell line by clonogenic plating efficiency assay after 72 hrs. In kind it is functional, cell-based. To be noted: MCF7, 72 h.
A further experiment deals with HCT-15. Description: Cytotoxicity against human HCT15 cell line by clonogenic plating efficiency assay after 72 hrs. In kind it is cell-based. The following applies: HCT-15, 72 h.
The next experiment deals with SW-620. The experiment is described as follows: Cytotoxicity against human SW620 cell line by clonogenic plating efficiency assay after 24 hrs. The following applies: SW-620, 24 h.
In another experiment the test system is A549. The experiment is described as follows: Cytotoxicity against human A549 cell line by clonogenic plating efficiency assay after 72 hrs. In kind it is functional, cell-based. To be noted: A549, 72 h.
A further experiment deals with A-375. The experiment is described as follows: Cytotoxicity against human A375 cell line by clonogenic plating efficiency assay after 72 hrs. In kind it is functional, cell-based. To be noted: A-375, 72 h. In a few lines: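 Clonogenic survival: 1000 cells per well were plated and exposed to free or antibody-conjugated maytansinoid (0 to 3 nM) for 72 h. Medium was then replaced with fresh medium, and colonies grew for a total of 7-10 days after plating. Colonies were fixed and stained with 0.2% crystal violet in 10% formalin/PBS, then counted. Surviving fraction = colonies in drug-exposed wells / colonies in control wells.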

With `COc1cc2cc(c1Cl)N(C)C(=O)CC(OC(=O)[C@H](C)N(C)C(=O)CCC(C)SSC)C1(C)OC1C(C)C1CC(O)(NC(=O)O1)C(OC)/C=C/C=C(\C)C2` (mixture of isomers), the IC50 stood at 0.0042 nM in the experiment on SK-BR-3 and 0.011 nM with KB.
For `COc1cc2cc(c1Cl)N(C)C(=O)CC(O)C1(C)OC1C(C)C1CC(O)(NC(=O)O1)C(OC)/C=C/C=C(\C)C2` (stereo unspecified) [MAYTANSINOL], in that order: 1.2 nM and greater than 3 nM.
For `COc1cc2cc(c1Cl)N(C)C(=O)CC(OC(=O)[C@H](C)N(C)C(=O)CCSSCCC(=O)N(C)[C@@H](C)C(=O)OC1CC(=O)N(C)c3cc(cc(OC)c3Cl)C/C(C)=C/C=C/C(OC)C3(O)CC(OC(=O)N3)C(C)C3OC13C)C1(C)OC1C(C)C1CC(O)(NC(=O)O1)C(OC)/C=C/C=C(\C)C2` (stereo partly specified), in that order: 0.1 nM and 0.14 nM.
As to `COc1cc2cc(c1Cl)N(C)C(=O)CC(OC(=O)[C@H](C)N(C)C(=O)CCS)C1(C)OC1C(C)C1CC(O)(NC(=O)O1)C(OC)/C=C/C=C(\C)C2` (stereo partly specified), the IC50 with SK-BR-3 and in the experiment on KB was 1.1 nM each time.
For `COc1cc2cc(c1Cl)N(C)C(=O)CC(OC(=O)[C@@H](C)N(C)C(=O)CCS)C1(C)OC1C(C)C1CC(O)(NC(=O)O1)C(OC)/C=C/C=C(\C)C2` (stereo partly specified), the IC50 with SK-BR-3 and in the experiment on KB was greater than 3 nM in each case.
With `COc1cc2cc(c1Cl)N(C)C(=O)CC(OC(=O)[C@@H](C)N(C)C(=O)CCC(C)(C)S)C1(C)OC1C(C)C1CC(O)(NC(=O)O1)C(OC)/C=C/C=C(\C)C2` (stereo partly specified), the concentration for half-maximal inhibition (IC50) with SK-BR-3 was 3.3 nM; with KB, greater than 1 nM.
Taken in the same sequence, the figures for `COc1cc2cc(c1Cl)N(C)C(=O)CC(OC(=O)[C@H](C)N(C)C(=O)CCSSC(C)CCC(=O)O)C1(C)OC1C(C)C1CC(O)(NC(=O)O1)C(OC)/C=C/C=C(\C)C2` (stereo partly specified) were 3.4 nM and 1.8 nM.
Regarding `COc1cc2cc(c1Cl)N(C)C(=O)CC(OC(=O)[C@H](C)N(C)C(=O)CSSC)C1(C)OC1C(C)C1CC(O)(NC(=O)O1)C(OC)/C=C/C=C(\C)C2` (stereo partly specified) [METHYLDITHIOACETYL MAYTANSINOID], the 50% inhibitory concentration (IC50) in the experiment with KB is 0.19 nM.
As to `COc1cc2cc(c1Cl)N(C)C(=O)CC(OC(=O)[C@@H](C)N(C)C(=O)CCSSC)C1(C)OC1C(C)C1CC(O)(NC(=O)O1)C(OC)/C=C/C=C(\C)C2` (stereo partly specified), the IC50 in the experiment on SK-BR-3 turned out to be 6 nM; with KB it was 3 nM.
Taken in the same sequence, the figures for `COc1cc2cc(c1Cl)N(C)C(=O)CC(OC(=O)[C@H](C)N(C)C(=O)CC[C@H](C)SSC)C1(C)OC1C(C)C1CC(O)(NC(=O)O1)C(OC)/C=C/C=C(\C)C2` (stereo partly specified) were 0.032 nM and 0.04 nM.
For `COc1cc2cc(c1Cl)N(C)C(=O)CC(OC(=O)[C@H](C)N(C)C(=O)CCC(C)(C)SSC)C1(C)OC1C(C)C1CC(O)(NC(=O)O1)C(OC)/C=C/C=C(\C)C2` (stereo partly specified), in that order: 0.0032 nM and 0.0011 nM.
For `COc1cc2cc(c1Cl)N(C)C(=O)CC(OC(=O)[C@@H](C)N(C)C(=O)CC[C@@H](C)SSC)C1(C)OC1C(C)C1CC(O)(NC(=O)O1)C(OC)/C=C/C=C(\C)C2` (stereo partly specified), in that order: 2.2 nM and 2.4 nM.
Turning to `COc1cc2cc(c1Cl)N(C)C(=O)CC(OC(=O)[C@H](C)N(C)C(=O)CC[C@@H](C)SSC)C1(C)OC1C(C)C1CC(O)(NC(=O)O1)C(OC)/C=C/C=C(\C)C2` (stereo partly specified), the figures for the IC50 in the experiment on SK-BR-3 and in the experiment on KB were 0.027 nM and 0.042 nM, respectively.
Turning to `COc1cc2cc(c1Cl)N(C)C(=O)C[C@H](OC(=O)[C@H](C)N(C)C(C)=O)[C@]1(C)O[C@H]1[C@H](C)[C@@H]1C[C@@](O)(NC(=O)O1)[C@H](OC)/C=C/C=C(\C)C2` [MAYTANSINE], the IC50 is 0.03 nM in the experiment with SK-BR-3; 0.1 nM with OVCAR-3; 0.034 nM in the experiment on KB; 0.04 nM in the experiment on A-431; 0.044 nM in the experiment with MCF7; 0.75 nM in the experiment with HCT-15. The results for the IC50 in the experiment with SW-620, with A549 and in the experiment with A-375 were greater than 0.1 nM, 0.16 nM and 0.037 nM, respectively.
For the molecule `COc1cc2cc(c1Cl)N(C)C(=O)CC(OC(=O)[C@@H](C)N(C)C(=O)CCCSSC)C1(C)OC1C(C)C1CC(O)(NC(=O)O1)C(OC)/C=C/C=C(\C)C2` (stereo partly specified), 2 nM corresponded to half-maximal inhibition with KB (IC50).
The same measure, in the same setting: to `COc1cc2cc(c1Cl)N(C)C(=O)CC(OC(=O)[C@H](C)N(C)C(=O)CCSSc1ccccc1)C1(C)OC1C(C)C1CC(O)(NC(=O)O1)C(OC)/C=C/C=C(\C)C2` (stereo partly specified) belongs 0.1 nM.
As for `COc1cc2cc(c1Cl)N(C)C(=O)CC(OC(=O)[C@@H](C)N(C)C(=O)CCC(C)SSC)C1(C)OC1C(C)C1CC(O)(NC(=O)O1)C(OC)/C=C/C=C(\C)C2` (mixture of isomers), the IC50 was determined as 0.22 nM in the experiment with SK-BR-3 and 1.2 nM with KB.
For `COc1cc2cc(c1Cl)N(C)C(=O)CC(OC(=O)[C@@H](C)N(C)C(=O)CCC(C)(C)SSC)C1(C)OC1C(C)C1CC(O)(NC(=O)O1)C(OC)/C=C/C=C(\C)C2` (stereo partly specified), in that order: greater than 0.3 nM and greater than 0.3 nM.
Taken in the same sequence, the figures for `COc1cc2cc(c1Cl)N(C)C(=O)CC(OC(=O)[C@H](C)N(C)C(=O)CCC(C)(C)SSC(C)(C)CCC(=O)N(C)[C@@H](C)C(=O)OC1CC(=O)N(C)c3cc(cc(OC)c3Cl)C/C(C)=C/C=C/C(OC)C3(O)CC(OC(=O)N3)C(C)C3OC13C)C1(C)OC1C(C)C1CC(O)(NC(=O)O1)C(OC)/C=C/C=C(\C)C2` (stereo partly specified) were 0.0012 nM and 0.0016 nM.
For `COc1cc2cc(c1Cl)N(C)C(=O)CC(OC(=O)[C@H](C)N(C)C(=O)CCC(C)(C)SSCCCC(=O)O)C1(C)OC1C(C)C1CC(O)(NC(=O)O1)C(OC)/C=C/C=C(\C)C2` (stereo partly specified), in that order: 7.1 nM and 23 nM.
For the molecule `COc1cc2cc(c1Cl)N(C)C(=O)CC(OC(=O)[C@H](C)N(C)C(=O)CCC(C)S)C1(C)OC1C(C)C1CC(O)(NC(=O)O1)C(OC)/C=C/C=C(\C)C2` (stereo partly specified), the values for the IC50 in the experiment on SK-BR-3 and in the experiment on KB were 0.031 nM and 0.077 nM, respectively.
For `COc1cc2cc(c1Cl)N(C)C(=O)CC(OC(=O)[C@@H](C)N(C)C(=O)CC[C@H](C)SSC)C1(C)OC1C(C)C1CC(O)(NC(=O)O1)C(OC)/C=C/C=C(\C)C2` (stereo partly specified), in that order: greater than 3 nM and greater than 3 nM.
For `COc1cc2cc(c1Cl)N(C)C(=O)CC(OC(=O)[C@H](C)N(C)C(=O)CCCSSC)C1(C)OC1C(C)C1CC(O)(NC(=O)O1)C(OC)/C=C/C=C(\C)C2` (stereo partly specified), in that order: 0.038 nM and 0.0085 nM.
As to `COc1cc2cc(c1Cl)N(C)C(=O)CC(OC(=O)[C@H](C)N(C)C(=O)CCC(C)(C)S)C1(C)OC1C(C)C1CC(O)(NC(=O)O1)C(OC)/C=C/C=C(\C)C2` (stereo partly specified), the IC50 in the experiment on SK-BR-3 is 0.12 nM; in the experiment on KB it was 0.29 nM.
Consider `COc1cc2cc(c1Cl)N(C)C(=O)CC(OC(=O)[C@H](C)N(C)C(=O)CCSSC)C1(C)OC1C(C)C1CC(O)(NC(=O)O1)C(OC)/C=C/C=C(\C)C2` (stereo partly specified), for which the IC50 with SK-BR-3 is 0.014 nM; in the experiment with OVCAR-3, 0.05 nM; with KB, 0.029 nM; in the experiment on A-431 it was less than 0.03 nM; in the experiment on MCF7, less than 0.03 nM; in the experiment with HCT-15, 0.13 nM. Besides, the IC50 in the experiment on SW-620 amounted to 0.04 nM; in the experiment with A549, 0.12 nM; with A-375, 0.03 nM.
